Experimental data as given in ChEMBL document CHEMBL2040828 (J Med Chem, 2012).

tested on: not listed separately; assay: Irreversible inhibition of hepatitis C virus NS5B polymerase; set-up: species or system Hepacivirus hominis; conditions: not given

IC50 [nM]	SMILES
46	Cc1ccc2c(c1)c(-c1ccc[nH]c1=O)c(C(=O)NS(=O)(=O)C1CC1)n2Cc1cc(S(=O)(=O)C(F)(F)F)ccc1Cl
14	Cc1ccc2c(c1)c(-c1ccc[nH]c1=O)c(C(=O)NS(=O)(=O)C1CC1)n2Cc1cc([S+]([O-])C(F)(F)F)ccc1Cl (centres undefined)
5	Cc1ccc2c(c1)c(-c1ccc[nH]c1=O)c(C(=O)NS(=O)(=O)C1CC1)n2Cc1ccccc1F
6	CCc1ccc2c(c1)c(-c1ccc[nH]c1=O)c(C(=O)NS(=O)(=O)C1CC1)n2Cc1cc(S(N)(=O)=O)c(Cl)cc1Cl
5	Cc1ccc2c(c1)c(-c1ccc[nH]c1=O)c(C(=O)NS(=O)(=O)C1CC1)n2Cc1cc(S(N)(=O)=O)ccc1F
7	Cc1cc2c(-c3ccc[nH]c3=O)c(C(=O)NS(=O)(=O)C3CC3)n(Cc3cc([N+](=O)[O-])ccc3F)c2cc1F
6	Cc1ccc2c(c1)c(-c1ccc(C)[nH]c1=O)c(C(=O)NS(C)(=O)=O)n2Cc1cc([N+](=O)[O-])ccc1F
4	O=C(NS(=O)(=O)C1CC1)c1c(-c2ccc[nH]c2=O)c2ccccc2n1Cc1cc([N+](=O)[O-])ccc1F
14	Cc1ccc2c(c1)c(-c1ccc[nH]c1=O)c(C(=O)NS(=O)(=O)C1CC1)n2Cc1c(F)c(F)cc(S(C)(=O)=O)c1F

tested on: Hepatitis C virus; assay: Antiviral activity against HCV by cell based replicon assay; format: functional, organism-based, Hepacivirus hominis; conditions: not given

EC50 [nM]	SMILES
900	Cc1ccc2c(c1)c(-c1ccc[nH]c1=O)c(C(=O)NS(=O)(=O)C1CC1)n2Cc1cc(S(=O)(=O)C(F)(F)F)ccc1Cl
3400	Cc1ccc2c(c1)c(-c1ccc[nH]c1=O)c(C(=O)NS(=O)(=O)C1CC1)n2Cc1cc([S+]([O-])C(F)(F)F)ccc1Cl (centres undefined)
50	Cc1ccc2c(c1)c(-c1ccc[nH]c1=O)c(C(=O)NS(=O)(=O)C1CC1)n2Cc1ccccc1F
1400	CCc1ccc2c(c1)c(-c1ccc[nH]c1=O)c(C(=O)NS(=O)(=O)C1CC1)n2Cc1cc(S(N)(=O)=O)c(Cl)cc1Cl
550	Cc1ccc2c(c1)c(-c1ccc[nH]c1=O)c(C(=O)NS(=O)(=O)C1CC1)n2Cc1cc(S(N)(=O)=O)ccc1F
4	Cc1cc2c(-c3ccc[nH]c3=O)c(C(=O)NS(=O)(=O)C3CC3)n(Cc3cc([N+](=O)[O-])ccc3F)c2cc1F
8	Cc1ccc2c(c1)c(-c1ccc(C)[nH]c1=O)c(C(=O)NS(C)(=O)=O)n2Cc1cc([N+](=O)[O-])ccc1F
6	O=C(NS(=O)(=O)C1CC1)c1c(-c2ccc[nH]c2=O)c2ccccc2n1Cc1cc([N+](=O)[O-])ccc1F
270	Cc1ccc2c(c1)c(-c1ccc[nH]c1=O)c(C(=O)NS(=O)(=O)C1CC1)n2Cc1c(F)c(F)cc(S(C)(=O)=O)c1F

tested on: not listed separately; assay: AUC in rat at 10 mg/kg, po; format: ADME, organism-based; set-up: dose 10 mg/kg, route oral; conditions: plasma
Summary of the method: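 Single-dose pharmacokinetics: rats were dosed at 10 mg/kg, and monkeys and dogs at 3 mg/kg. Oral AUC, clearance, half-life and bioavailability were determined. All doses were given in 0.4% MC vehicle.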

AUC [µM·h]	SMILES
0.35	Cc1cc2c(-c3ccc[nH]c3=O)c(C(=O)NS(=O)(=O)C3CC3)n(Cc3cc([N+](=O)[O-])ccc3F)c2cc1F
